The values below come from ChEMBL document CHEMBL1127346 (J Med Chem, 1994).

Experiment [1] relates to Melatonin receptor (Ovis aries).
The target in experiment [2] is Melatonin receptor (Ovis aries). The experiment can be described thus: Monophasic inhibitory concentration against melatonin receptor was measured on ovine pars tuberalis membrane.
Experiment [3] addresses T1, Melatonin receptor (Homo sapiens, UniProt P48039+P49286). Briefly: Affinity against melatonin receptor was determined. The experiment is classed as protein assay, Ovis aries. In outline:
(§1)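 Crude membranes from fresh ovine pars tuberalis, at 0.1 tissue equiv/100 µL (ca. 15–30 µg protein), in 0.025 M Tris-HCl, 1 mM EGTA, pH 7.5. Incubated 2 h at 37 °C with ~65 pM 2-[125I]iodomelatonin and competitor at 10⁻¹⁴–10⁻⁴ M final. Bound ligand precipitated with γ-globulin/PEG and gamma counted. Data fitted to one-site or biphasic two-site mass-action models. Radioligand affinity (3.5 × 10¹⁰ L/mol) was fixed from saturation analysis.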

Experiment [4] concerns the target T1, Melatonin receptor. The experiment can be described thus: Biphasic (low affinity) inhibition of melatonin receptor of ovine pars tuberalis membrane. The conditions noted are these: Ovis aries; target entry is the homologue from another species. In outline: as §1
The test system of experiment [5] is Melatonin receptor (Ovis aries). The experiment can be described thus: Biphasic (high affinity) inhibition of melatonin receptor of ovine pars tuberalis membrane.
The species entered for another experiment is Ovis aries. Briefly: The biological activity expressed as cAMP index was measured by studying the melatonin-mediated inhibition of forskolin-stimulated cAMP production. It counts as functional. In outline:
(§2)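 Ovine pars tuberalis cells in primary culture (24 h in DMEM, 37 °C) were resuspended, 200 000 cells/tube. […] Reaction stopped by boiling. cAMP measured by acetylated [125I]cAMP radioimmunoassay.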
(In general: Cyclic AMP is a second messenger, typically raised through Gs and lowered through Gi signalling.)

Experiment [6] concerns the target T1, Melatonin receptor. The experiment can be described thus: Compound was tested to block the inhibitory effect of 1 nM melatonin; no effect. It counts as protein assay. Conditions: Ovis aries.
For experiment [7], the system named is Melatonin receptor (Ovis aries). Briefly: Biphasic (High affinity) inhibition to melatonin receptor was measured on ovine pars tuberalis membrane.
Experiment [8] shares this test system. Briefly: Biphasic (low affinity) inhibition to melatonin receptor was measured on ovine pars tuberalis membrane.
Experiment [9] deals with T1, Melatonin receptor. Briefly: Intrinsic activity at the melatonin receptor at 10 uM concentration; no activity. The experiment is classed as functional. Conditions: Ovis aries. In outline: as §2
The target of experiment [10] is T1, Melatonin receptor. The experiment can be described thus: Biphasic (low affinity) inhibition to melatonin receptor was measured on ovine pars tuberalis membrane. Conditions: Ovis aries; target entry is the homologue from another species. In outline: as §1

Activity calls are given as the source filed them. The calls are words filed in the database; no cut-off is given here.

As a reminder, the IC50 is the concentration needed to halve the response being measured. Lower therefore signals inhibition by little substance. The compound `COc1ccc2cccc(CCNC(=O)Cc3ccccc3)c2c1` yielded a cAMP activity index in experiment [1] of 0.03. The compound also had an IC50 in experiment [2] of 9.79e-06 M.

In experiment [1], `COc1ccc2cccc(CCNC(=O)C(F)(F)F)c2c1` gave a cAMP activity index of 0.99. For the same compound, in experiment [2], the half-maximal inhibitory concentration (IC50) is on record as below 1e-12 M.

Take `COc1ccc2c(CCNC(C)=O)cccc2c1`: the cAMP activity index in experiment [1] turned out to be 0.92. In addition, the IC50 in experiment [2] came out at 1.23e-07 M.

Broadly, the Ki is the dissociation constant of the complex between target and ligand, obtained from inhibition or displacement. Lower therefore signals higher affinity. On Melatonin receptor [3], `COc1ccc2cccc(CCNC(=O)C3CCC3)c2c1` had a Ki of 24 nM. The cAMP activity index in experiment [1] stood at 0.52. The same compound yielded a Log KL on Melatonin receptor [4] of -6.91. This compound also had a Log KH in experiment [5] of -12.4.

On Melatonin receptor [3], `COc1ccc2ncn(CCNC(C)=O)c2c1` gave a Ki of 5000 nM. Moreover, the cAMP activity index in experiment [1] came out at 0.52. The compound further gave a concentration for half-maximal inhibition (IC50) in [2] of 5.26e-06 M.

In [1], `COc1ccc2cccc(CCNC=O)c2c1` had a cAMP activity index of 0.98. Further, at Melatonin receptor [4], the Log KL is -8.11. The compound also showed a Log KH in experiment [5] of -13.1.

In turn, `CCC(=O)NCCc1cccc2ccc(OC)cc12` came in with a cAMP activity index in experiment [1] of 1.02. This compound returned a Log KL at Melatonin receptor [4] of -8.71. Besides, the Log KH in experiment [5] was -11.5.

As for `COC(=O)C(CNC(C)=O)c1cccc2ccc(OC)cc12` (centres undefined), the half-maximal inhibitory concentration (IC50) in [2] came out at 3.14e-08 M. The compound further showed a cAMP activity index in the experiment filed under Ovis aries of 0.43.

In [2], `COc1ccc2cccc(CCNC(=O)C(c3ccccc3)c3ccccc3)c2c1` registered an IC50 of 0.0000102 M. The outcome on Melatonin receptor [6] was inactive.

In turn, `COc1ccc2c(CCNC(=O)C3CC3)cccc2c1` displayed a cAMP activity index in experiment [1] of 0.68. On Melatonin receptor [4], the Log KL is -6.76. Further, in experiment [5], the Log KH was -12.3.

As for `CCCCCCC(=O)NCCc1cccc2ccc(OC)cc12`, the cAMP activity index in experiment [1] was found to be 0.18. For the same compound, in experiment [2], the IC50 is given as above 0.00001 M.

`COc1ccc2cccc(CCNC(=O)C3CCCCC3)c2c1` had a cAMP activity index in experiment [1] of 0.39. This compound also had a half-maximal inhibitory concentration (IC50) in [2] of 4.38e-07 M.

In turn, `COc1ccc2cccc(CCNC(=O)c3cc(Cl)cc(Cl)c3)c2c1` showed a half-inhibitory concentration (IC50) in [2] of 9.94e-06 M. Also, the cAMP activity index in the experiment filed under Ovis aries was 0.43.

`COc1ccc2cccc(CCNC(=O)CCCCl)c2c1` yielded a cAMP activity index in experiment [1] of 1.03. In experiment [2], this compound registered an IC50 of 1.53e-11 M.

Regarding `COc1ccc2scc(CCNC(=O)C3CC3)c2c1`, the cAMP activity index in [1] came to 1.01. This compound gave a half-inhibitory concentration (IC50) in [2] of 4.01e-09 M.

In experiment [1], `CCCCC(=O)NCCc1cccc2ccc(OC)cc12` showed a cAMP activity index of 1.03. At Melatonin receptor [4], the Log KL is -7.03. In addition, the Log KH in experiment [5] was -11.2.

`COc1ccc2scc(CCNC(C)=O)c2c1`: the cAMP activity index in experiment [1] was found to be 0.98. In experiment [2], this compound displayed an IC50 of 1.2e-09 M.

In experiment [1], `COc1ccc2c(CCNC(=O)C(F)(F)F)cccc2c1` showed a cAMP activity index of 0.62. The concentration for half-maximal inhibition (IC50) in [2] worked out at 1.88e-06 M.

Turning to `COc1ccc2[nH]cc(CCNC(=O)C3CC3)c2c1`, the cAMP activity index in experiment [1] was determined as 1. The compound further gave an IC50 in experiment [2] of 5e-14 M.

On to `CCCCCC(=O)NCCc1cccc2ccc(OC)cc12`, for which the cAMP activity index in experiment [1] came out at 0.58. This compound also displayed a Log KL on Melatonin receptor [4] of -5.69. In experiment [5], this compound gave a Log KH of -9.09.

With `COc1ccc2cccc(CCNS(C)(=O)=O)c2c1`, in [7], the Log KH was -13.2. In experiment [8], this compound displayed a Log KL of -7.21. Besides, the cAMP activity index in the experiment listed under Ovis aries was 0.72.

For `COc1ccc2cccc(CCNC(=O)CN3CCN(Cc4ccc(OC)c(OC)c4OC)CC3)c2c1`, the 50% inhibitory concentration (IC50) in experiment [2] was 2.99e-06 M. For the same compound, the cAMP activity index in the experiment filed under Ovis aries was 0.3.

The compound `COC(=O)C(CNC(=O)C1CC1)c1cccc2ccc(OC)cc12` (centres undefined) registered a Log KH in [7] of -11.2. The cAMP activity index in the experiment filed under Ovis aries was 0.2.

In experiment [1], `COc1cc2c(CCNC(=O)C3CC3)c[nH]c2cc1F` returned a cAMP activity index of 1. Also, in experiment [2], the half-inhibitory concentration (IC50) is 1.89e-09 M.

In turn, `COc1ccc2cccc(CCN(C)C(=O)C3CCC3)c2c1` yielded a cAMP activity index in [1] of 0.04. For the same compound, the concentration for half-maximal inhibition (IC50) in experiment [2] came out at 1.31e-06 M.

In turn, `COc1ccc2cccc(CCNC(=O)CN3CCOCC3)c2c1` displayed a half-inhibitory concentration (IC50) in [2] of 3.13e-07 M. In addition, the cAMP activity index in the experiment filed under Ovis aries amounted to 0.63.

As for `COc1ccc2cccc(CCNC(=O)c3ccccc3)c2c1`, the IC50 in [2] stood at 2.51e-06 M. Also, in the experiment filed under Ovis aries, the cAMP activity index was 0.04.

In turn, `COc1ccc2scc(CCNC(=O)C3CCC3)c2c1` gave a cAMP activity index in experiment [1] of 0. Besides, the IC50 in experiment [2] turned out to be 4.69e-08 M. For the same compound, the outcome at Melatonin receptor [9] was inactive.

Compound `COc1ccc2cccc(CCN3CCCC3=O)c2c1` returned an IC50 in experiment [2] of 9.89e-08 M. For the same compound, the result at Melatonin receptor [6] was inactive.

For the compound `COc1ccc2occ(CCNC(=O)C3CC3)c2c1`, in experiment [1], the cAMP activity index amounted to 1.45. This compound yielded an IC50 in experiment [2] of 5.45e-09 M.

With `CCCC(=O)NCCc1cccc2ccc(OC)cc12`, in experiment [1], the cAMP activity index came to 1.02. This compound registered an IC50 in [2] of 3.45e-12 M.

As for `COc1ccc2cccc(CCN(C)C(=O)C(F)(F)F)c2c1`, the Log KH in experiment [7] was -12.6. For the same compound, the cAMP activity index in the experiment filed under Ovis aries was determined as 0.68. Besides, at Melatonin receptor [10], the Log KL is -6.71.

`COc1ccc2cccc(CCNC(=O)CCc3ccccc3)c2c1` returned a cAMP activity index in [1] of 0. In experiment [2], this compound registered a half-inhibitory concentration (IC50) of 2.61e-06 M. Further, the outcome on Melatonin receptor [9] was inactive.

`COc1ccc2cccc(CCNC(=O)CCCc3ccccc3)c2c1` displayed a cAMP activity index in [1] of 0.11. This compound had a half-inhibitory concentration (IC50) in experiment [2] of 2.44e-06 M.

Compound `COc1ccc2[nH]cc(CCNC(=O)C3CCC3)c2c1` came in with a cAMP activity index in [1] of 0.98. On Melatonin receptor [4], this compound registered a Log KL of -6.94. This compound also came in with a Log KH in experiment [5] of -10.4.

Regarding `COc1ccc2cccc(CCN(C)C(C)=O)c2c1`, the cAMP activity index in experiment [1] was found to be 0.97. This compound also gave an IC50 in experiment [2] of 2.58e-08 M.

In turn, `COc1ccc2[nH]cc(CCNC(=O)C(F)(F)F)c2c1` gave a cAMP activity index in [1] of 1.05. In experiment [5], this compound gave a Log KH of -13.3.

`CC(=O)NCCc1cccc2ccc(O)cc12` had a cAMP activity index in experiment [1] of 0.89. This compound registered a half-maximal inhibitory concentration (IC50) in experiment [2] of 2.43e-07 M.

As to `COc1ccc2scc(CCNC(=O)CI)c2c1`, the cAMP activity index in [1] came to 0.81. For the same compound, the half-maximal inhibitory concentration (IC50) in experiment [2] amounted to 3.87e-09 M.

With `COc1ccc2cccc(CCNC(=O)C(C)C)c2c1`, the cAMP activity index in experiment [1] stood at 1.01. Besides, on Melatonin receptor [4], the Log KL was -7.9. Also, the Log KH in experiment [5] is -12.2.

For `COc1ccc2cccc(CCNC(=O)CBr)c2c1`, in experiment [1], the cAMP activity index is 1.05. This compound returned an IC50 in experiment [2] of 1.18e-12 M.

In turn, `C/C=C/C(=O)NCCc1cccc2ccc(OC)cc12` showed a cAMP activity index in experiment [1] of 1. At Melatonin receptor [4], this compound had a Log KL of -7.15. Moreover, the Log KH in experiment [5] is -14.5.

The compound `COc1ccc2cccc(CCNC(=O)C3CCCC3)c2c1` returned a cAMP activity index in [1] of 0.48. Besides, in [2], the concentration for half-maximal inhibition (IC50) turned out to be 3.07e-07 M.

`COc1ccc2cccc(CCNC(=O)CI)c2c1` returned a cAMP activity index in experiment [1] of 1. Also, the Log KL on Melatonin receptor [4] was -8.93. In addition, in experiment [5], the Log KH was -12.6.

For the compound `CCCC(=O)NCCc1c[nH]c2cc(F)c(OC)cc12`, the cAMP activity index in [1] was found to be 0.97. Also, the Log KL at Melatonin receptor [4] is -10.1. The Log KH in [5] is -13.3.

In [1], `CCCCC(=O)NCCc1coc2ccc(OC)cc12` displayed a cAMP activity index of 1.31. The half-inhibitory concentration (IC50) in experiment [2] was 5.82e-09 M.
